# According to ChEMBL document CHEMBL3785029, “Synthesis and Characterization of Fatty Acid Conjugates of Niacin and Salicylic Acid” (J Med Chem, 2016):
# Activity calls are given as the source filed them. No cut-off for these calls is given here.
# What was measured:
# [1] = Drug uptake in endoplasmic reticulum of CellLight ER-RFP/BacMam 2-treated human HuH7 cells at 25 uM after 30 mins by DAPI staining-based confocal microscopy; assay type: ADME, cell-based; details: huh-7, 0.5 h
# In short: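 HuH-7 cells were plated overnight in 10% FBS DMEM and transduced with CellLight ER-RFP BacMam 2.0 for 48 h. They were then exposed to fluorescent conjugate at 25 µM in DMEM for 30 min, fixed in 4% paraformaldehyde for 2 min at 37 °C and washed with PBS. Imaging was by confocal microscopy with a 63X lens.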
# Plasma = test: Drug level in Sprague-Dawley rat plasma treated with N-(2-(4Z,7Z,10Z,13Z,16Z,19Z)-docosa-4,7,10,13,16,19-hexaenamidoethyl)-2-hydroxybenzamide at 300 mg/kg, po measured up to 24 hrs post dose; assay type: ADME, organism-based; details: in vivo
# In short: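 Single oral dose of 300 mg/kg to Sprague Dawley rats. Plasma collected at 0, 0.5, 1, 2, 4, 8 and 24 hr. Analytes were the parent, the salicylate-linker and linker-DHA metabolites, salicylic acid and salicyluric acid; Cmax and AUClast derived.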
# Mus musculus [2] = organism: Mus musculus; details: 3.2 mM
# Mus musculus [3] = organism: Mus musculus; test: Inhibition of NFkappaB in mouse RAW 264.7 cells at 78.7 uM preincubated for 2 hrs followed by LPS addition for 3 hrs by luciferase reporter gene assay relative to control; assay type: cell-based
# [4] = Drug uptake in lysosomes of human HuH7 cells at 25 uM after 30 mins by LysoTracker/DAPI staining-based confocal microscopy; assay type: ADME, cell-based, Lysosome; details: huh-7, 0.5 h
# [5] = Drug uptake in endoplasmic reticulum of human HuH7 cells at 25 uM after 30 mins by LysoTracker/DAPI staining-based confocal microscopy; assay type: ADME, cell-based; details: huh-7, 0.5 h
# In short: (§1)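 HuH-7 hepatocellular carcinoma cells were plated overnight in DMEM with 10% FBS. They were transduced for 48 h with BacMam CellLight ER-RFP or Late Endosomes-RFP organelle markers. Cells were then exposed for 30 min to fluorescent cis-parinaric acid conjugate in DMEM at 25 µM. They were fixed in 4% paraformaldehyde for 2 min at 37 °C, washed with PBS, mounted with anti-fade DAPI and imaged by confocal microscopy at 63X.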
# [6] = Cmax in portal vein cannulated Sprague-Dawley rat at 30 mg/kg, po measured up to 140 mins; assay type: ADME, organism-based; design: dose 30 mg/kg, route oral; details: portal vein blood
# In short: (§2)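 Sprague Dawley rats surgically fitted with indwelling jugular vein and portal vein cannulas; oral dosing, then serial blood draws from both portal and jugular veins at 10, 20, 40 min and 1, 2, 4, 6 hr post dose; plasma analysed for parent and metabolites by LC/MS/MS.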
# [7] = Cmax in jugular vein cannulated Sprague-Dawley rat at 30 mg/kg, po measured up to 140 mins; assay type: ADME, organism-based; design: dose 30 mg/kg, route oral; details: jugular vein blood; in short: as §2
# Rattus norvegicus [8] = test: Cmax in portal vein cannulated Sprague-Dawley rat assessed nicotinuric acid at 30 mg/kg, po measured up to 140 mins; assay type: ADME, organism-based; design: dose 30 mg/kg, route oral; details: in vivo; in short: as §2
# Rattus norvegicus [9] = test: Cmax in jugular vein cannulated Sprague-Dawley rat assessed nicotinuric acid at 30 mg/kg, po measured up to 140 mins; assay type: ADME, organism-based; design: dose 30 mg/kg, route oral; details: in vivo; in short: as §2
# Rattus norvegicus [10] = test: Cmax in portal vein cannulated Sprague-Dawley rat assessed as (S)-N-(pyrrolidin-3-yl)nicotinamide at 30 mg/kg, po measured up to 140 mins; assay type: ADME, organism-based; design: dose 30 mg/kg, route oral; details: in vivo; in short: as §2
# Rattus norvegicus [11] = test: Cmax in jugular vein cannulated Sprague-Dawley rat assessed as (S)-N-(pyrrolidin-3-yl)nicotinamide at 30 mg/kg, po measured up to 140 mins; assay type: ADME, organism-based; design: dose 30 mg/kg, route oral; details: in vivo; in short: as §2
# [12] = target: T1, Sterol regulatory element-binding protein 2 (Homo sapiens) (UniProt Q12772); test: Inhibition of SREBP2 maturation in human HepG2 cells at 50 uM after overnight incubation by immunoblot analysis; assay type: cell-based
# T1 sequence (whole entry): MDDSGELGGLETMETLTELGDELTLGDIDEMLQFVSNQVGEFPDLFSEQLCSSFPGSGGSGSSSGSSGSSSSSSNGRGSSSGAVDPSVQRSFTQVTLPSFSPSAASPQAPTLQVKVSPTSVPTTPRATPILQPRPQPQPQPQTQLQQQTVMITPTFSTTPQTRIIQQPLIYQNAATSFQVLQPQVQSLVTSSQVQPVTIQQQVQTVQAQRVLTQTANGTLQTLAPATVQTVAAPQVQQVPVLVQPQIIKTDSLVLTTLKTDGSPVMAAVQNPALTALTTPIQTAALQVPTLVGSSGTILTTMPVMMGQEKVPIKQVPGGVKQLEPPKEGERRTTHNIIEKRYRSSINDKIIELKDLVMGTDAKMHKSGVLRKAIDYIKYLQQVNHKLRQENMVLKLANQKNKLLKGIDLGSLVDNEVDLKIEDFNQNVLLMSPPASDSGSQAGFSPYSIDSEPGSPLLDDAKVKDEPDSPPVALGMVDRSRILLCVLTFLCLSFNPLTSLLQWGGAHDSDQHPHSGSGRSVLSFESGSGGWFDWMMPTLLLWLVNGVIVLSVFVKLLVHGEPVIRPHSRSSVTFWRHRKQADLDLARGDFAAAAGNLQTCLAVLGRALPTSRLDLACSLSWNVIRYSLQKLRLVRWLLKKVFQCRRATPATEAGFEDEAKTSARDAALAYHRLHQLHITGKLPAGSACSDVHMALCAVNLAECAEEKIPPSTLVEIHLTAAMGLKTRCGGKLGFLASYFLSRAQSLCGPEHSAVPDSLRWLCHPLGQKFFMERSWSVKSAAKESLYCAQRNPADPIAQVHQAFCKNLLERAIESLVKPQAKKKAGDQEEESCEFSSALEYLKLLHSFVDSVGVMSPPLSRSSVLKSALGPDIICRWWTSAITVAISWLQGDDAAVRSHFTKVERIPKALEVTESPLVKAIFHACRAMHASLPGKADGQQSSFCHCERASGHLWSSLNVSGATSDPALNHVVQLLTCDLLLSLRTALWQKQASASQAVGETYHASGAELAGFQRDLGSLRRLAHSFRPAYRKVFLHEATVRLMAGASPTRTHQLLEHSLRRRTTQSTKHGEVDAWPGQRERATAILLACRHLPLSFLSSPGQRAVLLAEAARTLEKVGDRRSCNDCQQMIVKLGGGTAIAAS
# In short: (§3)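 Human HepG2 cells were incubated with test agents, including 10 µM atorvastatin alone or combined with conjugate. The mature form of SREBP-2 protein was then assessed.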
# [13] = AUClast in Sprague-Dawley rat at 30 mg/kg, po administered as single dose measured up to 6 hrs post dose by LC/MS/MS analysis; details: in vivo
# [14] = target: T1, Sterol regulatory element-binding protein 2 (Homo sapiens); details: HepG2, 10 uM
# in vivo = details: Sprague-Dawley, rat, po, 30 mg/kg
# [15] = Drug uptake in endoplasmic reticulum of CellLight ER-RFP-treated human HuH7 cells at 25 uM after 30 mins by DAPI staining-based confocal microscopy in presence of endocytosis inhibitor dynasore; assay type: ADME, cell-based; details: huh-7, 0.5 h
# In short: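 HuH-7 cells were transduced with CellLight ER-RFP BacMam 2.0 for 48 h and pretreated with 80 µM dynasore. They were then exposed to compound for 30 min, fixed in 4% formaldehyde for 2 min at 37 °C and mounted with anti-fade DAPI. Imaging was by confocal microscopy with a 63X lens.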
# [16] = Drug uptake in lysosomes of CellLight ER-RFP/BacMam 2-treated human HuH7 cells at 25 uM after 30 mins by DAPI staining-based confocal microscopy; assay type: ADME, cell-based, Lysosome; details: huh-7, 0.5 h; in short: as §1
# [17] = target: T1, Sterol regulatory element-binding protein 2 (Homo sapiens); test: Induction of SREBP2 maturation in human HepG2 cells at 10 uM after overnight incubation by immunoblot analysis; assay type: cell-based; in short: as §3
# [18] = target: T2, Fatty-acid amide hydrolase 1 (Homo sapiens, UniProt O00519); test: Drug metabolism in human HepG2 cells assessed as FAAH-mediated compound hydrolysis by measuring level of deuterium-labelled EPA-d5 released at 50 uM by LC/MS-MS analysis; assay type: ADME, cell-based; details: hepg2, 50 µM, TDE = time-dependent effect
# T2 sequence (O00519 whole entry): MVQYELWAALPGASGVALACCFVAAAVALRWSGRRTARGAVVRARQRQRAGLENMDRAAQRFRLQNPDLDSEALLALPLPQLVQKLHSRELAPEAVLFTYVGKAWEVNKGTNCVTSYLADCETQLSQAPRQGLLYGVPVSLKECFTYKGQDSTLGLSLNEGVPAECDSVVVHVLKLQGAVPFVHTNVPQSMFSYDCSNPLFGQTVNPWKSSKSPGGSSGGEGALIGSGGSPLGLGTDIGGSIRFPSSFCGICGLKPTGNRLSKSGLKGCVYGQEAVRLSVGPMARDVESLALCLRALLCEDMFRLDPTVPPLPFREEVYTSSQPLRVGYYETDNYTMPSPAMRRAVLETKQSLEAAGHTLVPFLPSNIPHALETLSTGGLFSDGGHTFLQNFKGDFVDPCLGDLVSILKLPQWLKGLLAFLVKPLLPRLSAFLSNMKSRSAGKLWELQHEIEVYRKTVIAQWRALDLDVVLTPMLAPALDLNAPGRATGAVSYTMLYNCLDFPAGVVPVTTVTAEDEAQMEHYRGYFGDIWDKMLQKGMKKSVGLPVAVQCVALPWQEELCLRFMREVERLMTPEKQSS
# Rattus norvegicus [19] = test: Cmax in portal vein cannulated Sprague-Dawley rat assessed as N-(2-(methylamino)ethyl)nicotinamide at 30 mg/kg, po measured up to 140 mins; assay type: ADME, organism-based; design: dose 30 mg/kg, route oral; details: in vivo, BLD = below limit of detection; in short: as §2
# Rattus norvegicus [20] = test: Cmax in jugular vein cannulated Sprague-Dawley rat assessed as N-(2-(methylamino)ethyl)nicotinamide at 30 mg/kg, po measured up to 140 mins; assay type: ADME, organism-based; design: dose 30 mg/kg, route oral; details: in vivo, BLD = below limit of detection; in short: as §2
# Liver = test: Drug uptake in Sprague-Dawley rat liver at 100 mg/kg, po qd for 3 days measured 4 hrs post last dose; assay type: ADME, organism-based; details: in vivo
# In short: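 Sprague Dawley rats (n = 6) dosed 100 mg/kg once daily for 3 days; plasma and tissues collected four hours after the last dose and analysed for parent compound and metabolites.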
# [21] = target: T1, Sterol regulatory element-binding protein 2 (Homo sapiens); test: Inhibition of SREBP2 in human HepG2 cells assessed as reduction of PCSK9 secretion at 50 uM after 16 hrs by ELISA; assay type: cell-based
# In short: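 Human HepG2 cells were treated in culture. Secreted PCSK9 in the culture supernatant was quantified with a human-specific PCSK9 ELISA.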
structure (smiles),measurement,setting,value
CC\C=C/C=C/C=C/C=C\CCCCCCCC(=O)NCCNC(=O)c1ccccc1O,Drug uptake,[1],Active
O=C(O)c1ccccc1O [SALICYLIC ACID],Drug metabolism,Plasma,metabolite_detected
same,inhibition,Mus musculus [2],Active
O=C(O)CNC(=O)c1ccccc1O [SALICYLURIC ACID],Drug metabolism,Plasma,metabolite_detected
NCCNC(=O)c1ccccc1O,Drug metabolism,Plasma,metabolite_detected
CC/C=C\C/C=C\C/C=C\C/C=C\C/C=C\C/C=C\CCC(=O)O,inhibition,Mus musculus [3],Active
CC\C=C/C=C/C=C/C=C\CCCCCCCC(=O)O,Drug uptake,[4],Not Active
same,Drug uptake,[5],Not Active
"CC/C=C\C/C=C\C/C=C\C/C=C\C/C=C\CCCC(=O)N1CCC(NC(=O)c2cccnc2)C1 (single isomer, unassigned)",Cmax,[6],5320 ng/mL
same,Cmax,[7],564 ng/mL
same,Cmax,Rattus norvegicus [8],13 ng/mL
same,Cmax,Rattus norvegicus [9],11 ng/mL
same,Cmax,Rattus norvegicus [10],73 ng/mL
same,Cmax,Rattus norvegicus [11],35 ng/mL
O=C(O)c1cccnc1 [NIACIN],inhibition,[12],inactive
same,AUC(0-t) at 6 h,[13],6980 ng·h/mL
same,inhibition,[14],inactive
same,Cmax at 6 h,in vivo,7470 ng/mL
CC\C=C/C=C/C=C/C=C\CCCCCCCC(=O)NCCNC(=O)c1cccnc1,Drug uptake,[15],Not Active
same,Drug uptake,[16],Not Active
same,Drug uptake,[1],Active
CC(C)c1c(C(=O)Nc2ccccc2)c(-c2ccccc2)c(-c2ccc(F)cc2)n1CC[C@@H](O)C[C@@H](O)CC(=O)O,Activity,[17],Active
[2H]C([2H])([2H])C([2H])([2H])/C=C\C/C=C\C/C=C\C/C=C\C/C=C\CCCC(=O)NCCNC(=O)c1cccnc1,Drug metabolism,[18],tde
CC/C=C\C/C=C\C/C=C\C/C=C\C/C=C\CCCC(=O)N(C)CCNC(=O)c1cccnc1,Cmax,[6],5060 ng/mL
same,Cmax,[7],400 ng/mL
same,Cmax,Rattus norvegicus [8],11 ng/mL
same,Cmax,Rattus norvegicus [9],28 ng/mL
same,Cmax,Rattus norvegicus [19],BLD
same,Cmax,Rattus norvegicus [20],BLD
same,Drug uptake,Liver,Active
CC/C=C\C/C=C\C/C=C\C/C=C\C/C=C\CCCC(=O)O,inhibition,[21],inactive
same,inhibition,[12],inactive
